{"data": "Published values pooled from the literature", "target": "Cytochrome P450 2D6 (CYP2D6, Homo sapiens, UniProt P10635)", "observed": "enzyme activity", "action": "inhibitor", "note": "Compare with care: the assays were run in different laboratories."}
{"SMILES": "Nc1nc(N)c2nc(CNc3ccc(C(=O)NCCc4ccccc4)cc3)cnc2n1", "assay": "luciferase", "measurement": "IC50", "value": "10500 nM"}
{"SMILES": "O=c1c(O)c(-c2ccc(O)c(O)c2)oc2cc(O)cc(O)c12", "assay": "fluorescence", "setting": "pH 7.4", "measurement": "IC50", "value": "650 nM"}
{"SMILES": "C[C@H]1CN(c2n[nH]c3nc(N[C@H]4CC[C@H](NS(=O)(=O)CCC(F)(F)F)CC4)ncc23)CCO1", "measurement": "IC50", "value": "> 100000 nM"}
{"SMILES": "Cc1coc([C@H]2C[C@H]3[C@@H](C)SC(N)=N[C@@]3(c3ccc(F)cc3F)CO2)n1", "test system": "human, liver microsomes", "setting": "pH 7.4", "measurement": "IC50", "value": "> 30000 nM"}
{"SMILES": "Nc1nc(N)c2nc(C(=O)NCc3cccc(C(F)(F)F)c3)cnc2n1", "assay": "luciferase", "measurement": "IC50", "value": "251 nM"}
{"SMILES": "COc1ccc2cc3[n+](cc2c1OC)CCc1cc2c(cc1-3)OCO2", "measurement": "IC50", "value": "600 nM"}
{"SMILES": "Cc1cc([C@H]2C[C@H]3[C@@H](CF)SC(N)=N[C@@]3(c3ccc(F)cc3F)CO2)on1", "test system": "human, liver microsomes", "setting": "pH 7.4", "measurement": "IC50", "value": "> 30000 nM"}
{"SMILES": "Cc1cc2c(F)c(Oc3ncnn4cc(OC[C@@H](C)O)c(C)c34)ccc2[nH]1", "assay": "fluorescence", "setting": "15 min", "measurement": "IC50", "value": "34700 nM"}
{"SMILES": "Cc1cc(C)c2c(c1)[C@@H](N(Cc1cc(C(F)(F)F)cc(C(F)(F)F)c1)c1nnn(C)n1)CCCN2C[C@H]1CC[C@H](C(=O)O)CC1", "test system": "human, liver microsomes", "setting": "pH 7.4", "measurement": "Ki", "value": "2100 nM"}
{"SMILES": "CCc1cc(/C(C)=N/OCc2ccc(C3CCCCC3)c(C(F)(F)F)c2)ccc1CN1CC(C(=O)O)C1", "test system": "human, liver microsomes", "setting": "20 min", "measurement": "IC50", "value": "> 1100 nM"}
{"SMILES": "CCOC(=O)C1CCN(C(=O)c2ccc(N(CC)Cc3cnc4nc(N)nc(N)c4n3)cc2)CC1", "assay": "luciferase", "measurement": "IC50", "value": "51300 nM"}
{"SMILES": "COc1ccn2c(Nc3ccccc3F)c(-c3ccncn3)nc2c1", "measurement": "IC50", "value": "2300 nM"}
